Calls of active or inactive are those of the source. The calls are words filed in the database; no cut-off is given here.
Key:
Mus musculus [1] = assay: In vivo antitumor activity was evaluated on L1210 leukemia model and median survival day was determined at 20 mg/kg dosage concentration; format: functional
Summary of the method: (§1)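 L1210 leukemia, 10^5 viable cells inoculated ip on day 0 into CDF1 hybrid male or female mice, 10 mice per group. Compounds were given ip in distilled water (0.1 mL/10 g body weight) on days 1-5. Vehicle controls were treated the same way. NCI protocols were followed. T/C = median survival day of treated mice / median survival day of vehicle controls × 100.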

Mus musculus [2] = assay: In vivo antitumor activity was determined against P388 leukemia cells expressed as number of animals survived; format: functional
Summary of the method: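 P388 leukemia, 10^6 viable cells inoculated ip on day 0 into CDF1 hybrid male or female mice, 10 mice per group. Compounds were given ip in distilled water (0.1 mL/10 g body weight) at various doses on days 1-5. Vehicle controls were treated the same way. NCI protocols were followed.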

Mus musculus [3] = assay: In vivo antitumor activity was evaluated on L1210 leukemia model and percent of treated/control of tumor cells was determined at 20 mg/kg dosage concentration; format: functional; summary of the method: as §1
Mus musculus [4] = assay: In vivo antitumor activity was evaluated on L1210 leukemia model and weight change in tumors was determined at 20 mg/kg dosage concentration; format: functional
Mus musculus [5] = assay: In vivo antitumor activity was evaluated on L1210 leukemia model and number of survivors (animals) was determined at 20 mg/kg dosage concentration; format: functional; summary of the method: as §1
Mus musculus [6] = assay: In vivo antitumor activity was determined against P388 leukemia cells expressed as treated/control at the dose of 10 mg/kg; format: functional
Summary of the method: (§2)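 Following NCI protocols, 10^6 viable P388 leukemia cells were inoculated ip on day 0 into male or female CDF1 hybrid mice, 10 per test group. Compounds in distilled water were given ip (0.1 mL/10 g body weight) at various doses on days 1–5. T/C = median survival day of treated / median survival day of negative controls × 100.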

Mus musculus [7] = assay: In vivo antitumor activity was determined against P388 leukemia cells expressed as treated/control at the dose of 40 mg/kg; format: functional; summary of the method: as §2
Mus musculus [8] = assay: In vivo antitumor activity was determined against P388 leukemia cells expressed as treated/control at the dose of 5 mg/kg; format: functional; summary of the method: as §2
Calf thymus DNA = assay: Binding affinity for DNA by ethidium bromide displacement assay; format: nucleic-acid assay; conditions: Bos taurus
Summary of the method: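 Competitive ethidium bromide displacement with calf thymus DNA at 10 µg/mL in 20 mM Na phosphate buffer, 0.1 M NaCl, 1 mM EDTA, pH 7.4. The apparent DNA affinity constant is given in 10^6 M^-1 ± standard deviation, from 6 values across two independent experiments.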

Mus musculus [9] = assay: In vivo antitumor activity was determined against P388 leukemia cells expressed as treated/control at the dose of 20 mg/kg; format: functional; summary of the method: as §2
L1210 = assay: (§3) In vitro cytotoxicity against L1210 cells was determined after 48 hours of incubation; format: functional, Mus musculus; conditions: Mus musculus, L1210, 48 h; read-out: ID50 (the source's name)
Summary of the method: (§4)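 Exponentially growing L1210 cells were cultured in RPMI 1640 with 2 mM glutamine, penicillin/streptomycin and 10% fetal calf serum, under 5% CO2 at 37 °C. Drugs dissolved in distilled water were added to cells at 0.8 × 10^5 cells/mL for 48 h, then cells were counted. ID50 was estimated by regression of dose-response data, as the mean of two values from two independent experiments.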

Mus musculus [10] = assay: In vivo antitumor activity was determined against P388 leukemia cells expressed as treated/control at the dose of 80 mg/kg;T = toxic at this dose; format: organism-based; set-up: dose 80 mg/kg; summary of the method: as §2
Mus musculus [11] = assay: In vivo antitumor activity was determined against P388 leukemia cells expressed as treated/control at the dose of (2.5-40)mg/kg; IA = Inactive; format: functional, organism-based; summary of the method: as §2
Mus musculus [12] = assay: In vivo antitumor activity was determined against P388 leukemia cells expressed as treated/control at the dose of 50 mg/kg;T = toxic at this dose; format: organism-based; set-up: dose 50 mg/kg; summary of the method: as §2
Mus musculus [13] = assay: In vivo antitumor activity was determined against P388 leukemia cells expressed as treated/control at the dose of (5-20)mg/kg; IA = Inactive; format: functional, organism-based; summary of the method: as §2
Mus musculus [14] = assay: In vivo antitumor activity was determined against P388 leukemia cells expressed as treated/control at the dose of 60 mg/kg; T = toxic at this dose; format: organism-based; set-up: dose 60 mg/kg; summary of the method: as §2
Mus musculus [15] = assay: In vivo antitumor activity was determined against P388 leukemia cells expressed as treated/control at the dosage of (0.3-40)mg/kg; IA= inactive; format: functional, organism-based; summary of the method: as §2
[16] = as §3; format: cell-based; conditions: mouse, read-out: ID50; summary of the method: as §4
Mus musculus [17] = assay: In vivo antitumor activity was evaluated on L1210 leukemia model and number of survivors (animals) was determined at 1.25 mg/kg dosage concentration; number of survivors given as 0/10; format: functional; summary of the method: as §1
Mus musculus [18] = assay: In vivo antitumor activity was evaluated on L1210 leukemia model and percent of treated/control of tumor cells was determined at 10 mg/kg dosage concentration; format: functional
Summary of the method: (§5)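 Following NCI protocols, 10^5 viable L1210 leukemia cells were inoculated ip on day 0 into male or female CDF1 hybrid mice, 10 per test group. Compounds in distilled water were dosed ip (0.1 mL/10 g body weight) daily on days 1–5. T/C = median survival day of treated mice / median survival day of negative controls × 100.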

Mus musculus [19] = assay: In vivo antitumor activity was evaluated on L1210 leukemia model and median survival day was determined at 10 mg/kg dosage concentration; format: functional; summary of the method: as §1
Mus musculus [20] = assay: In vivo antitumor activity was evaluated on L1210 leukemia model and number of survivors (animals) was determined at 2.5 mg/kg dosage concentration; number of survivors given as 0/10; format: functional; summary of the method: as §1
Mus musculus [21] = assay: In vivo antitumor activity was evaluated on L1210 leukemia model and weight change in tumors was determined at 40 mg/kg dosage concentration; format: functional
Mus musculus [22] = assay: In vivo antitumor activity was evaluated on L1210 leukemia model and median survival day was determined at 50 mg/kg dosage concentration; format: functional; summary of the method: as §1
Mus musculus [23] = assay: In vivo antitumor activity was evaluated on L1210 leukemia model and median survival day was determined at 5 mg/kg dosage concentration; format: functional; summary of the method: as §1
Mus musculus [24] = assay: In vivo antitumor activity was evaluated on L1210 leukemia model and weight change in tumors was determined at 1.25 mg/kg dosage concentration; format: functional
Mus musculus [25] = assay: In vivo antitumor activity was evaluated on L1210 leukemia model and median survival day was determined at 1.25 mg/kg dosage concentration; format: functional; summary of the method: as §1
Mus musculus [26] = assay: In vivo antitumor activity was evaluated on L1210 leukemia model and number of survivors (animals) was determined at 10 mg/kg dosage concentration; number of survivors given as 3/10; format: functional; summary of the method: as §1
Mus musculus [27] = assay: In vivo antitumor activity was determined against P388 leukemia cells expressed as treated/control at the dose of 50 mg/kg; format: functional; summary of the method: as §2
Mus musculus [28] = assay: In vivo antitumor activity was evaluated on L1210 leukemia model and weight change in tumors was determined at 2.5 mg/kg dosage concentration.; format: functional
Mus musculus [29] = assay: In vivo antitumor activity was evaluated on L1210 leukemia model and percent of treated/control of tumor cells was determined at 1.25 mg/kg dosage concentration; format: functional; summary of the method: as §5
Mus musculus [30] = assay: In vivo antitumor activity was evaluated on L1210 leukemia model and percent of treated/control of tumor cells was determined at 40 mg/kg dosage concentration; format: functional; summary of the method: as §5
Mus musculus [31] = assay: In vivo antitumor activity was evaluated on L1210 leukemia model and median survival day was determined at 40 mg/kg dosage concentration; format: functional; summary of the method: as §1
Mus musculus [32] = assay: In vivo antitumor activity was evaluated on L1210 leukemia model and median survival day was determined at 2.5 mg/kg dosage concentration.; format: functional; summary of the method: as §1
Mus musculus [33] = assay: In vivo antitumor activity was evaluated on L1210 leukemia model and percent of treated/control of tumor cells was determined at 50 mg/kg dosage concentration; format: functional; summary of the method: as §5
Mus musculus [34] = assay: In vivo antitumor activity was evaluated on L1210 leukemia model and number of survivors (animals) was determined at 20 mg/kg dosage concentration; number of survivors given as 0/10; format: functional; summary of the method: as §1
Mus musculus [35] = assay: In vivo antitumor activity was evaluated on L1210 leukemia model and weight change in tumors was determined at 5 mg/kg dosage concentration; format: functional
Mus musculus [36] = assay: In vivo antitumor activity was evaluated on L1210 leukemia model and percent of treated/control of tumor cells was determined at 2.5 mg/kg dosage concentration.; format: functional; summary of the method: as §5
Mus musculus [37] = assay: In vivo antitumor activity was evaluated on L1210 leukemia model and weight change in tumors was determined at 50 mg/kg dosage concentration; format: functional
Mus musculus [38] = assay: In vivo antitumor activity was evaluated on L1210 leukemia model and weight change in tumors was determined at 10 mg/kg dosage concentration; format: functional
Mus musculus [39] = assay: In vivo antitumor activity was evaluated on L1210 leukemia model and number of survivors (animals) was determined at 5 mg/kg dosage concentration; number of survivors given as 0/10; format: functional; summary of the method: as §1
Mus musculus [40] = assay: In vivo antitumor activity was evaluated on L1210 leukemia model and percent of treated/control of tumor cells was determined at 5 mg/kg dosage concentration; format: functional; summary of the method: as §5
Mus musculus [41] = assay: In vivo antitumor activity was evaluated on L1210 leukemia model and number of survivors (animals) was determined at 40 mg/kg dosage concentration; number of survivors given as 0/10; format: functional; summary of the method: as §1
Mus musculus [42] = assay: In vivo antitumor activity was evaluated on L1210 leukemia model and number of survivors (animals) was determined at 50 mg/kg dosage concentration; number of survivors given as 0/10; format: functional; summary of the method: as §1

SMILES: O=c1[nH]cc(F)c(=O)[nH]1 [FLUOROURACIL]
- Median survival day (Mus musculus [1]): 18
- Survivors (Mus musculus [2]): 0
- T/C (Mus musculus [3]): 196%
- Weight changes (Mus musculus [4]): 0.1 g
- Survivors (Mus musculus [5]): 10

SMILES: Cc1cnc(NCCCN(C)C)c2c3cnccc3n(C)c12
- T/C (Mus musculus [6]): 150
- T/C (Mus musculus [7]): 173
- T/C (Mus musculus [8]): 136
- K aff (Calf thymus DNA): 40000 M⁻¹
- T/C (Mus musculus [9]): 167

SMILES: CCNCCCNc1[nH]cc(C)c2nc3ccncc3c1-2
- IC50 (L1210): 17.4 µM
- T/C (Mus musculus [10]): Toxic
- T/C (Mus musculus [11]): inactive
- K aff (Calf thymus DNA): 25000 M⁻¹

SMILES: CCN(CC)CCCCNc1[nH]cc(C)c2nc3ccncc3c1-2
- IC50 (L1210): 12 µM
- T/C (Mus musculus [12]): Toxic
- T/C (Mus musculus [13]): inactive
- K aff (Calf thymus DNA): 30000 M⁻¹

SMILES: CCN(CC)CCCNc1ncc(C)c2c1c1cnccc1n2CC
- T/C (Mus musculus [14]): Toxic
- T/C (Mus musculus [15]): inactive
- K aff (Calf thymus DNA): 17000 M⁻¹
- CC50 at 48 h [16]: 1.4 µM

SMILES: Cc1c[nH]c(NCCCN(C)C)c2c3cnccc3nc1-2
- IC50 (L1210): 0.16 µM
- Survivors (Mus musculus [17]): 0
- T/C (Mus musculus [18]): 177%
- Median survival day (Mus musculus [19]): 16.25
- Survivors (Mus musculus [20]): 0
- Weight changes (Mus musculus [21]): -1.1 g
- T/C (Mus musculus [6]): 156
- Median survival day (Mus musculus [22]): 8.2
- Median survival day (Mus musculus [23]): 14
- Weight changes (Mus musculus [24]): 0.3 g
- Median survival day (Mus musculus [25]): 11.75
- Survivors (Mus musculus [26]): 3
- T/C (Mus musculus [27]): 181
- Median survival day (Mus musculus [1]): 15.6
- Weight changes (Mus musculus [28]): 0.3 g
- T/C (Mus musculus [7]): 184
- T/C (Mus musculus [29]): 127.5%
- T/C (Mus musculus [30]): 100%
- Median survival day (Mus musculus [31]): 9.25
- Median survival day (Mus musculus [32]): 12.9
- T/C (Mus musculus [33]): 89%
- Survivors (Mus musculus [34]): 0
- Weight changes (Mus musculus [35]): 0.3 g
- Survivors (Mus musculus [2]): 1
- T/C (Mus musculus [3]): 169.5%
- T/C (Mus musculus [36]): 140%
- Weight changes (Mus musculus [37]): -2.4 g
- Weight changes (Mus musculus [38]): 0.5 g
- Survivors (Mus musculus [39]): 0
- Weight changes (Mus musculus [4]): -1.7 g
- K aff (Calf thymus DNA): 20000 M⁻¹
- T/C (Mus musculus [40]): 152%
- T/C (Mus musculus [9]): 186
- Survivors (Mus musculus [41]): 0
- Survivors (Mus musculus [42]): 0
